The text below walks through data of ChEMBL document CHEMBL1128382, “N4-unsubstituted N1-arylpiperazines as high-affinity 5-HT1A receptor ligands” (J Med Chem, 1995).

Molecules are shown by their SMILES.

As a reminder, the Ki is the equilibrium dissociation constant of an inhibitor or competing ligand from its target. Read a low Ki as tighter binding.

The target of this assay is T1, 5-hydroxytryptamine receptor 1A (Rattus norvegicus, UniProt P19327).
T1 sequence (P19327 whole entry): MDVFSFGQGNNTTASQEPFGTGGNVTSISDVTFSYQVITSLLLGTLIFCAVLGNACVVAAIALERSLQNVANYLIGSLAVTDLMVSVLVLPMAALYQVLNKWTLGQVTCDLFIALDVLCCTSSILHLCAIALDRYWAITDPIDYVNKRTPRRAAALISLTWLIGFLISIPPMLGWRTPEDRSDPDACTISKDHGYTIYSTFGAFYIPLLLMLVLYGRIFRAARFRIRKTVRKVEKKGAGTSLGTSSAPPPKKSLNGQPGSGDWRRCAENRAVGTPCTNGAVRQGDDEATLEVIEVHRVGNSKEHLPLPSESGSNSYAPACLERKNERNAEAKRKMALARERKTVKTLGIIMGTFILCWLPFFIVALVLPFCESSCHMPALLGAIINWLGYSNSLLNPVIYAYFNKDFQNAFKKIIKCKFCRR
Description: Displacement of [3H]2-(di-N-propylamino)-8-hydroxytetralin from central 5-hydroxytryptamine 1A receptor recognition sites in rat frontal cortex homogenates. The format is tissue-based. Put shortly:
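Competition binding against tritiated 8-OH-DPAT in rat frontal cortex homogenate. Ki values come from n separate determinations, each testing four to six ligand concentrations in triplicate.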
On the technique in general: In a radioligand displacement assay an active substance lowers the binding of a labelled ligand.

On to `c1ccc2c(N3CCNCC3)cccc2c1`, for which the Ki stood at 0.018 µM.
The compound `Cc1cc(N2CCNCC2)c2occc2c1` yielded a Ki of 0.12 µM. Compared with the last compound, the Ki is about 6.7-fold higher.
As for `CC1=COc2c(cccc2N2CCNCC2)O1`, the Ki was 0.0052 µM.
The compound `Brc1cc(N2CCNCC2)c2occc2c1` showed a Ki of 0.035 µM. This Ki is about 6.7-fold higher than that of the compound before.
In the case of `Cc1coc2c(N3CCNCC3)cccc12`, the Ki worked out at 0.073 µM.
Then `c1cc2c(c(N3CCNCC3)c1)CCCC2`, with 0.084 µM; and `N#Cc1ccc2ccoc2c1N1CCNCC1`, with 0.22 µM.
In the case of `Fc1ccc(N2CCNCC2)c2occc12`, the Ki amounted to 0.018 µM.
Then `Fc1cc(N2CCNCC2)c2occc2c1`, with 0.105 µM; and `C1=COc2c(cccc2N2CCNCC2)O1`, with 0.012 µM.
Compound `COc1cc(N2CCNCC2)c2occc2c1` registered a Ki of 0.028 µM.
In turn, `Brc1ccc(N2CCNCC2)c2occc12` gave a Ki of 0.3 µM.
Regarding `COc1cccc(N2CCNCC2)c1OC`, affinity was put at a Ki of 1 µM. This Ki lies about 3.3-fold higher than the previous one.
As to `Brc1coc2c(N3CCNCC3)cccc12`, the Ki worked out at 0.13 µM. This Ki is about 7.7-fold lower than that of the compound before.
Regarding `Cc1ccc(N2CCNCC2)c2occc12`, the Ki came out at 0.22 µM. Compared with the last compound, the Ki is about 1.7-fold higher.
With `COc1ccc(N2CCNCC2)cc1` the figure was 20 µM.
With `COc1cccc(N2CCNCC2)c1`, the affinity, expressed as Ki, was 0.32 µM.
With `COc1ccc2c(c1N1CCNCC1)OCCO2` the figure was > 10 µM.
On to `Clc1ccc2c(c1N1CCNCC1)OCCO2`, for which the affinity, expressed as Ki, was 0.2 µM.
Consider `c1cc(N2CCNCC2)c2[nH]ccc2c1`, for which the Ki is 0.2 µM.
Turning to `c1cc(N2CCNCC2)c2sccc2c1`, the Ki was determined as 0.0099 µM.
Regarding `Cc1cc2cccc(N3CCNCC3)c2o1`, affinity was put at a Ki of 0.013 µM. This Ki and that of the compound before are within 1.5-fold of each other.
`Fc1ccc2ccoc2c1N1CCNCC1` gave a Ki of 0.0058 µM.
In turn, `COc1ccc(N2CCNCC2)c2occc12` registered a Ki of 0.43 µM.
`O=[N+]([O-])c1ccc2ccoc2c1N1CCNCC1` returned a Ki of 0.14 µM. Against the preceding compound, the Ki is about 3.1-fold lower.
`c1ccc(N2CCNCC2)cc1` [PHENYLPIPERAZINE]: the affinity, expressed as Ki, was 0.5 µM.
